Data set [1] is described as follows: Half life of hydrolysis in deuterated phosphate buffer at pD 7.8. To be noted: pH 7.8.
The next data set deals with carcinoma cell line. In words: Antitumor activity against human NCI ovarian carcinoma cell line panel. The data set is classed as functional, cell-based. An outline of the steps:
(§1)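 Tested in the NCI in vitro disease-oriented human tumor cell screen. The endpoints are IC50 (molar concentration giving 50% growth inhibition), TGI (total growth inhibition) and LC50 (50% net cell death). The maximal concentration tested was 100 μM. Subpanel values are means of several individual cell lines.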

The test system of data set [2] is NCI. In words: Antitumor activity against human NCI breast cancer cell line panel. The data set is classed as functional, cell-based. An outline of the steps: as §1
Data set [3] has as its system Non-small cell lung cancer cell line. In words: Antitumor activity against human NCI non-small cell lung cancer cell line panel. The data set is classed as functional, cell-based. An outline of the steps:
as §1

Data set [4] relates to NCI. Kind of data set: Antitumor activity against human NCI prostate cancer cell line panel. The data set is classed as functional, cell-based. In outline:
as §1

The subject of data set [5] is NCI. In words: Antitumor activity against NCI human melanoma cell line panel. The data set is classed as functional, cell-based. An outline of the steps: as §1
Data set [6] relates to NCI. In words: Antitumor activity against human NCI renal cancer cell line panel. The data set is classed as functional, cell-based. In outline: as §1
Data set [7] concerns NCI. In words: Antitumor activity against human NCI colon cancer cell line panel. The data set is classed as functional, cell-based. An outline of the steps:
as §1

Data set [8] concerns NCI. In words: Antitumor activity against human NCI leukemia cell line panel. The data set is classed as functional, cell-based. In outline:
as §1

For data set [9], the system named is NCI. In words: Antitumor activity against human NCI CNS cancer cell line panel. The data set is classed as functional, cell-based. In outline: as §1
The subject of data set [10] is SF-268. In words: Antitumor activity against human SF268 cells at 100 uM relative to control. The data set is classed as functional. An outline of the steps: (§2)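 NCI three-cell-line one-dose primary anticancer prescreen at 100 µM. Growth is expressed as % of untreated control cells, with the control taken as 100%.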
Data set [11] concerns NCI-H460. Kind of data set: Antitumor activity against human NCI-H460 cells at 100 uM relative to control. The data set is classed as functional. An outline of the steps:
as §2

Data set [12] concerns MCF7. In words: Antitumor activity against human MCF7 cells at 100 uM relative to control. The data set is classed as functional. An outline of the steps:
as §2

The test system of data set [13] is MCF7. In words: Antitumor activity against human MCF7 cells at 50 uM relative to control. The data set is classed as functional. An outline of the steps:
(§3)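 Tested in the NCI three-cell-line one-dose primary anticancer prescreen. The read-out is growth as % of untreated control cells (100%) at 50 μM.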

Data set [14] concerns NCI-H460. Kind of data set: Antitumor activity against human NCI-H460 cells at 50 uM relative to control. The data set is classed as functional. An outline of the steps: as §3
Data set [15] has as its system SF-268. In words: Antitumor activity against human SF268 cells at 50 uM relative to control. The data set is classed as functional. An outline of the steps:
as §3

Structures are written as SMILES. A value given as a limit tells only on which side of the number the result lay.

`CC(=O)Nc1ccc(OC(=O)N(C)/N=N/c2nc(OCc3ccccc3)c3nc[nH]c3n2)cc1` displayed a half-life in [1] (deuterated phosphate buffer) of 19.3 h.
With `Cn1nnc2c(C(N)=O)ncn2c1=O` [TEMOZOLOMIDE], the IC50 in the data set on carcinoma cell line worked out at 91 µM; in the data set with NCI [2], 100 µM; in [3] it was 100 µM; in the data set on NCI [4] it was 100 µM; with NCI [5] it was 98 µM; in the data set on NCI [6], 98 µM. Moreover, the values for the IC50 with NCI [7], with NCI [8] and with NCI [9] were 100 µM, 79 µM and 93 µM, respectively. In data set [1] (buffer), this molecule yielded a half-life of 0.417 h. In the data set with NCI [8], this molecule yielded a TGI above 100 µM. Also, in the data set on NCI [8] (read-out: LC50 (the source's name)), the CC50 was above 100 µM.
`CN(/N=N/c1nc(OCc2ccccc2)c2nc[nH]c2n1)C(=O)c1ccccc1`: the Activity in the data set with SF-268 [10] was 79%; with NCI-H460 [11], 93%; with MCF7 [12], 107%. This molecule showed a half-life in [1] (deuterated phosphate buffer) of 38.3 h.
Turning to `CN(/N=N/c1nc(OCc2ccccc2)c2nc[nH]c2n1)C(=O)Oc1ccccc1`, the Activity in the data set on SF-268 [10] was determined as 102%; in the data set with NCI-H460 [11], 87%; in the data set with MCF7 [12], 107%. Besides, the half-life in data set [1] (deuterated phosphate buffer) was 19.2 h.
For `CCOC(=O)N(C)/N=N/c1nc(OCc2ccccc2)c2nc[nH]c2n1` the same measures were 91%, 90%, 103% and 58.3 h.
In [1] (deuterated phosphate buffer), `CN(/N=N/c1nc(OCc2ccccc2)c2nc[nH]c2n1)C(=O)Oc1ccc(C(N)=O)cc1` displayed a half-life of 6.42 h.
On the same count and under the same terms, then `CN(/N=N/c1nc(OCc2ccccc2)c2nc[nH]c2n1)C(=O)c1ccc([N+](=O)[O-])cc1`, with 16 h.
For `CC(=O)N(C)/N=N/c1nc(OCc2ccccc2)c2nc[nH]c2n1`, the Activity in the data set with SF-268 [10] was found to be 78%; in the data set with NCI-H460 [11], 89%; in the data set on MCF7 [12] it was 99%. This molecule also returned a half-life in [1] (deuterated phosphate buffer) of 58.3 h.
In turn, `CN(/N=N/c1nc(OCc2ccccc2)c2nc[nH]c2n1)C(=O)Oc1ccc(S(N)(=O)=O)cc1` returned a half-life in data set [1] (deuterated phosphate buffer) of 2.82 h.
With `CN(/N=N/c1nc(OCc2ccccc2)c2nc[nH]c2n1)C(=O)c1cccnc1`, the half-life in [1] (deuterated phosphate buffer) was found to be 8.83 h.
For the molecule `COC(=O)c1ccc(OC(=O)N(C)/N=N/c2nc(OCc3ccccc3)c3nc[nH]c3n2)cc1`, the Activity in the data set with MCF7 [13] came to 116%; in the data set with NCI-H460 [14] it was 53%; with SF-268 [15] it was 107%. Moreover, in [1] (deuterated phosphate buffer), the half-life was determined as 2.45 h.

The values are drawn from ChEMBL document CHEMBL1149311, “Synthesis and antitumor activity of methyltriazene prodrugs simultaneously releasing DNA-methylating agents and the antiresistance drug O(6)-benzylguanine” (J Med Chem, 2004).
